Among the data in ChEMBL document CHEMBL3351503, “Imidazopyridine- and purine-thioacetamide derivatives: potent inhibitors of nucleotide pyrophosphatase/phosphodiesterase 1 (NPP1)” (J Med Chem, 2014) are Ki and inhibition values, retold here.

As usually defined, the Ki is a measure of affinity in units of concentration, obtained from inhibition or displacement. Read a low Ki as higher affinity. For orientation: inhibition means the drop in the measured response relative to a control, in per cent.

Assay [1] concerns the target T1, Ectonucleotide pyrophosphatase/phosphodiesterase family member 1 (Homo sapiens, UniProt P22413).
T1 sequence (P22413 whole entry): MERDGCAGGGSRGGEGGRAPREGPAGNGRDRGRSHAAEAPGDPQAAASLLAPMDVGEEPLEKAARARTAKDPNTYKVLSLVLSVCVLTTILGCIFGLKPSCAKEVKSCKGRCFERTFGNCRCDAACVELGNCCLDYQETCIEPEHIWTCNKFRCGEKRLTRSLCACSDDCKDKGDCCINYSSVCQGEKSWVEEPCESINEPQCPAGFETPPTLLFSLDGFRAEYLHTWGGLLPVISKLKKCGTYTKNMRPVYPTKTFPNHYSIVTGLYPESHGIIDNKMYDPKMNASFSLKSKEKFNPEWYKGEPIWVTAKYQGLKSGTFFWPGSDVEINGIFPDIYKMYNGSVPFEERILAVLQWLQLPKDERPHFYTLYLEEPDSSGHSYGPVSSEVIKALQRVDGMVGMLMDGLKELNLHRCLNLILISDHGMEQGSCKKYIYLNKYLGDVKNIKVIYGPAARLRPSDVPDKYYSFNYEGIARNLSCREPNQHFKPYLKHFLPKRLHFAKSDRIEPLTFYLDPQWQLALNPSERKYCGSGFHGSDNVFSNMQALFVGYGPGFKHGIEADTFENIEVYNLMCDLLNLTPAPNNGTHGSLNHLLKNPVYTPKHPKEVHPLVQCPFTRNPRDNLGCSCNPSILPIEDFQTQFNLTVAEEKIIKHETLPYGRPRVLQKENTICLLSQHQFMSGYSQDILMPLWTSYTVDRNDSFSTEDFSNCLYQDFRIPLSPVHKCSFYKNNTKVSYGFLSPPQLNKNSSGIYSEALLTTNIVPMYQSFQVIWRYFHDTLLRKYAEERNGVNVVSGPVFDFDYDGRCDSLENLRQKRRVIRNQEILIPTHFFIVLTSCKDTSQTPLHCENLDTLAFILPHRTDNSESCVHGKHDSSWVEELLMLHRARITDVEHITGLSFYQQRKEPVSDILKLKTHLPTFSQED
Kind of assay: Competitive inhibition of human NPP1 using p-Nph-5'-TMP as substrate by Lineweaver-Burk plot analysis.

The target of assay [2] is T1, Ectonucleotide pyrophosphatase/phosphodiesterase family member 1. Kind of assay: Competitive inhibition of human NPP1 using ATP as substrate by Lineweaver-Burk plot analysis.
The target is the same in assay [3]. The assay can be described thus: Inhibition of human NPP1 using p-Nph-5'-TMP as substrate.
Assay [4] has as its target T2, Ectonucleotide pyrophosphatase/phosphodiesterase family member 1 (Homo sapiens) (UniProt P22413).
T2 sequence (whole entry): T1 sequence (P22413 whole entry)
Kind of assay: Inhibition of human NPP1 using p-Nph-5'-TMP as substrate at 10 uM. A digest of the protocol: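 Single-point screen at 10 μM compound against soluble human NPP1 (20 ng), 400 μM p-Nph-5′-TMP, 50 mM Tris pH 9.0, 1 mM CaCl2, 200 μM ZnCl2, 37 °C 15 min, NaOH stop; percent inhibition from p-nitrophenolate absorbance at 400 nm; compounds in DMSO (10 mM stock).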

Assay [5] concerns the target T3, Ectonucleotide pyrophosphatase/phosphodiesterase family member 3 (Homo sapiens, UniProt O14638).
T3 sequence (O14638 whole entry): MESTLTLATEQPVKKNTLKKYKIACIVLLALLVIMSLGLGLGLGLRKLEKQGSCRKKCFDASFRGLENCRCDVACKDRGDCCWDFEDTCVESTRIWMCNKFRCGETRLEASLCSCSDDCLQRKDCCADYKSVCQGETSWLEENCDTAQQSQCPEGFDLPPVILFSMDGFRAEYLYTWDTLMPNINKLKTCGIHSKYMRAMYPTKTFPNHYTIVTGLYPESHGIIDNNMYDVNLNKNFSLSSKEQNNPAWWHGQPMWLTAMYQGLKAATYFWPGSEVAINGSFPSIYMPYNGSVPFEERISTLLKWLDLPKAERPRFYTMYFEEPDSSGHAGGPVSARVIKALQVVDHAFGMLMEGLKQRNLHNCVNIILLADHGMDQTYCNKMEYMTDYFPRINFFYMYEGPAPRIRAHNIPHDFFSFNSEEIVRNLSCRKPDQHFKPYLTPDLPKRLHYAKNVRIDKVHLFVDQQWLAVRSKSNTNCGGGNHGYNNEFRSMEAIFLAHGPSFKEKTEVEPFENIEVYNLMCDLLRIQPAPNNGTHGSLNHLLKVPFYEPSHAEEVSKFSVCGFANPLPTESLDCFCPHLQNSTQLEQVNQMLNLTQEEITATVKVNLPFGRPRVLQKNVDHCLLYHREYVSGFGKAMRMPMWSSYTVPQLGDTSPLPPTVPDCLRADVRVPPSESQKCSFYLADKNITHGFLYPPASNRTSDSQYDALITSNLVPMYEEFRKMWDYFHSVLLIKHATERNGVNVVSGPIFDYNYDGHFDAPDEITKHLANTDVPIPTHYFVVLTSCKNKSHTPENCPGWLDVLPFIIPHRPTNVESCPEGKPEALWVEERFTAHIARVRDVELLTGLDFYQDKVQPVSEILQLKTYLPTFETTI
Kind of assay: Competitive inhibition of human NPP3 using ATP as substrate.

The next assay has as its target Autotaxin (Homo sapiens, UniProt Q13822). Kind of assay: Competitive inhibition of human NPP2 using lysophosphotidylcholine as substrate.

Regarding `COc1ccc(NC(=O)CSc2nc3ccc[nH]c-3n2)cc1OC`, the Ki stood at 0.217 µM in assay [1], 22.3 µM in assay [2] and 0.217 µM in assay [3].

Consider `CC(=O)c1cccc(NC(=O)CSc2nc3cccnc3[nH]2)c1`, for which, in assay [4], the inhibition came out at 50%.

As to `COc1cccc(NC(=O)CSc2nc3cccnc3[nH]2)c1`, the inhibition in assay [4] came out at 30%.

`COc1ccc(NC(=O)CSc2nc3c(=O)[nH]c(=O)[nH]c3[nH]2)cc1OC`: the Ki amounted to 0.0358 µM in assay [1], 22.5 µM in assay [2] and 0.0358 µM in assay [3].

For the compound `COc1ccc(NC(=O)CSc2nc3c(N)nc(SC)nc3[nH]2)cc1OC`, the figures for the Ki in assay [1], in assay [2] and in assay [3] were 0.152 µM, 26.7 µM and 0.152 µM, respectively.

Consider `COc1ccc(NC(=O)CSc2nc3cccnc3[nH]2)cc1`, for which the inhibition in assay [4] was 48%.

As for `Cc1ccc(NC(=O)CSc2nc3cccnc3[nH]2)cc1C`, in assay [4], the inhibition was 11%.

With `Cc1cccc(C)c1NC(=O)CSc1nc2cccnc2[nH]1`, the inhibition in assay [4] amounted to 19%.

As for `COc1ccc(NC(=O)CSc2nc3ccc(SC)nc3[nH]2)cc1OC`, the inhibition in assay [4] was determined as 59%.

With `COc1ccc(NC(=O)CSc2nc3c(=O)[nH]cnc3[nH]2)cc1OC`, the values for the Ki in assay [1], in assay [2] and in assay [3] were 0.02 µM, 14.3 µM and 0.02 µM, respectively.

Consider `COc1ccc2nc(SCC(=O)Nc3ccc(OC)c(OC)c3)[nH]c2n1`, for which the results for the Ki (in assay [5]; on Autotaxin) were 68.1 µM and 71.2 µM, respectively.

In turn, `COc1ccc(NC(=O)CCSc2nc3cccnc3[nH]2)cc1OC` gave an inhibition in assay [4] of 13%.

Consider `COc1ccc(NC(=O)CSc2nc3c(N)ncnc3[nH]2)cc1OC`, for which the Ki turned out to be 0.005 µM in assay [1], 18 µM in assay [2] and 0.005 µM in assay [3].

`COc1ccc(NS(=O)(=O)CSc2nc3ncccc3[nH]2)cc1OC` displayed an inhibition in assay [4] of 50%.

As to `COc1ccc(NC(=O)CSc2nc3c(N)nc(N)nc3[nH]2)cc1OC`, the Ki in assay [1] came to 3.48 µM; in assay [2], 78 µM; in assay [3], 3.48 µM.

In assay [4], `COc1ccc(NC(=O)CSc2ncc[nH]2)cc1OC` showed an inhibition of 64%.

Regarding `O=C(CSc1nc2cccnc2[nH]1)Nc1ccccc1Cl`, in assay [4], the inhibition is 19%.

For `CCn1c(=O)[nH]c(=O)c2nc(SCC(=O)Nc3ccc(OC)c(OC)c3)[nH]c21`, the inhibition in assay [4] was 43%.

For `COc1ccc(NC(=O)CSc2nc3cncnc3[nH]2)cc1OC`, the Ki turned out to be 0.281 µM in assay [1], 15.7 µM in assay [2] and 0.281 µM in assay [3].

For `COc1ccc(NC(=O)CSc2nc3ccc(N(C)C)nc3[nH]2)cc1OC`, in assay [4], the inhibition came out at 58%.

In the case of `COc1ccc(NC(=O)CSc2nc3c(OC)nc(N)nc3[nH]2)cc1OC`, the values for the Ki in assay [1], in assay [2] and in assay [3] were 8.04 µM, 42.2 µM and 8.04 µM, respectively.

As for `COc1ccc(OC)c(NC(=O)CSc2nc3cccnc3[nH]2)c1`, in assay [4], the inhibition stood at 12%.

For the compound `O=C(CSc1nc2cccnc2[nH]1)Nc1cccc(Br)c1`, the inhibition in assay [4] came out at 23%.

On to `COc1ccc(CNC(=O)CSc2nc3cccnc3[nH]2)cc1OC`, for which the inhibition in assay [4] came to 0%.

For `COc1ccc(NC(=O)CSc2nc3c(OC(C)C)nc(N)nc3[nH]2)cc1OC`, the values for the Ki in assay [1], in assay [2] and in assay [3] were 11 µM, 89.7 µM and 11 µM, respectively.

`Cc1ccc(NC(=O)CSc2nc3cccnc3[nH]2)c(Cl)c1` registered an inhibition in assay [4] of 2%.

Consider `COc1ccc(NC(=O)CSc2nc3c(SC)nc(N)nc3[nH]2)cc1OC`, for which the Ki in assay [1] was 3.65 µM; in assay [2], 67.9 µM; in assay [3] it was 3.65 µM.

Consider `COc1ccc(NC(=O)CSc2nc3cnccc3[nH]2)cc1OC`, for which the inhibition constant Ki in assay [1] amounted to 0.0442 µM; in assay [2], 29.2 µM; in assay [3], 0.0442 µM.

Compound `COc1ccc(NC(=O)CSc2nc3cccnc3[nH]2)c(OC)c1` returned an inhibition in assay [4] of 8%.

In turn, `CCOC(=O)c1cccc(NC(=O)CSc2nc3cccnc3[nH]2)c1` displayed an inhibition in assay [4] of 15%.

Regarding `COc1ccc(NC(=O)CSc2nc3ccc(N4CCN(C)CC4)nc3[nH]2)cc1OC`, the inhibition in assay [4] came to 35%.

Compound `O=C(CSc1nc2cccnc2[nH]1)Nc1ccc(F)cc1` gave an inhibition in assay [4] of 30%.

The compound `COc1ccc(NC(=O)CSc2nc3ccccc3[nH]2)cc1OC` showed an inhibition in assay [4] of 34%.

As for `COc1ccc(NC(=O)CSc2nc3cc(Cl)cnc3[nH]2)cc1OC`, the Ki in assay [1] turned out to be 0.137 µM; in assay [2], 9.78 µM; in assay [3], 0.137 µM.

The compound `COc1cc(NC(=O)CSc2nc3cccnc3[nH]2)cc(OC)c1` showed an inhibition in assay [4] of 38%.

With `COc1ccc(NC(=O)CSc2nc3ccc(N4CCOCC4)nc3[nH]2)cc1OC`, in assay [4], the inhibition is 45%.

On to `COc1ccc(NC(=O)CSc2nc3ccc(OCC(F)(F)F)nc3[nH]2)cc1OC`, for which the inhibition in assay [4] is 61%.

Take `O=C(CSc1nc2cccnc2[nH]1)Nc1ccc(Cl)cc1`: in assay [4], the inhibition was 17%.

Regarding `O=C(CSc1nc2cccnc2[nH]1)Nc1ccccc1F`, the inhibition in assay [4] was determined as 13%.

Consider `COc1ccc(NC(=O)C(C)Sc2nc3cccnc3[nH]2)cc1OC` (centres undefined), for which the inhibition in assay [4] was 6%.

Take `COc1ccc(NC(=O)CSc2nc3nccnc3[nH]2)cc1OC`: the Ki in assay [1] is 0.131 µM; in assay [2], 30.2 µM; in assay [3] it was 0.131 µM.

Take `COc1ccc(NC(=O)CSc2nc3ccc(N4CCCCC4)nc3[nH]2)cc1OC`: the inhibition in assay [4] stood at 27%.

As to `COc1ccc(NC(=O)CSc2nc3c(C)ccnc3[nH]2)cc1OC`, the Ki in assay [1] is 0.127 µM; in assay [2], 7.59 µM; in assay [3], 0.127 µM.

With `COc1ccc(NC(=O)CSc2nc3c(=O)n(C)c(=O)n(C)c3[nH]2)cc1OC`, the inhibition in assay [4] was determined as 23%.

In turn, `CN(C)c1ccc(NC(=O)CSc2nc3cccnc3[nH]2)cc1` had an inhibition in assay [4] of 23%.

`O=C(CSc1nc2cccnc2[nH]1)Nc1ccc(Cl)c(Cl)c1` showed an inhibition in assay [4] of 10%.

For `COc1ccc(NC(=O)CSc2nc3cc(Br)cnc3[nH]2)cc1OC`, the Ki in assay [1] is 0.192 µM; in assay [2], 10.8 µM; in assay [3], 0.192 µM.

`N#Cc1cccc(NC(=O)CSc2nc3cccnc3[nH]2)c1` returned an inhibition in assay [4] of 45%.

With `O=C(CSc1nc2cccnc2[nH]1)Nc1ccccc1`, the inhibition in assay [4] turned out to be 30%.

Consider `COc1ccccc1NC(=O)CSc1nc2ccc[nH]c-2n1`, for which the inhibition in assay [4] turned out to be 21%.

As to `CCOc1nc(N)nc2[nH]c(SCC(=O)Nc3ccc(OC)c(OC)c3)nc12`, the Ki is 1.01 µM in assay [1], 33.6 µM in assay [2] and 1.01 µM in assay [3].
